Measurements as given in ChEMBL document CHEMBL1134569, “Synthesis and in vitro and in vivo antimalarial activity of new 4-anilinoquinolines” (J Med Chem, 2001).
Several values for one entry are separate records, joined by “and”; a condition that tells them apart may be missing. Equal entries are not always repeated.

How the values were obtained:
[1] = Cytotoxicity upon MPMs (mouse peritoneal macrophages) at 2 uM
Procedure, shortened: (§1)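 Mouse peritoneal macrophages harvested 48 h after potato-starch stimulation and seeded at 30000 cells/well. After 24 h, washed and exposed to 2-fold drug dilutions in RPMI + 5% FCS (final DMSO below 0.5%) at 37 °C, 5% CO₂, for 7 days. Toxicity scored microscopically as toxic or not versus untreated controls.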

[2] = Cytotoxicity upon MRC-5 cells (diploid embryonic lung cell line) at 1 uM; type: cell-based, MRC5; conditions: human
Procedure, shortened: (§2)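 MRC-5 human diploid embryonic lung cells seeded at 5000/well, washed after 24 h, then given 2-fold drug dilutions in RPMI + 5% FCS (final DMSO below 0.5%). Incubated at 37 °C, 5% CO₂, for 7 days. MTT read-out at 540 nm, scored as percent absorbance reduction versus untreated controls.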

[3] = Cytotoxicity upon MRC-5 cells (diploid embryonic lung cell line) at 32 uM; type: cell-based, MRC5; conditions: human; procedure, shortened: as §2
[4] = Cytotoxicity upon MRC-5 cells (diploid embryonic lung cell line) at 8 uM; type: cell-based, MRC5; conditions: human; procedure, shortened: as §2
[5] = Cytotoxicity upon MPMs (mouse peritoneal macrophages) at 32 uM; procedure, shortened: as §1
[6] = Cytotoxicity upon MPMs (mouse peritoneal macrophages) at 8 uM; procedure, shortened: as §1
Plasmodium falciparum = assay: Inhibitory activity against chloroquine-resistant Plasmodium falciparum FcB1R; type: functional, organism-based
[7] = Cytotoxicity upon MRC-5 cells (diploid embryonic lung cell line) at 12.5 uM; type: cell-based, MRC5; conditions: human; procedure, shortened: as §2
[8] = Cytotoxicity upon MRC-5 cells (diploid embryonic lung cell line) at 3.1 uM; type: cell-based, MRC5; conditions: human; procedure, shortened: as §2
[9] = Cytotoxicity upon MRC-5 cells (diploid embryonic lung cell line) at 6.3 uM; type: cell-based, MRC5; conditions: human; procedure, shortened: as §2

SMILES	NT [1]	cytotoxicity at 1 µM [2]	cytotoxicity at 32 µM [3]	cytotoxicity at 8 µM [4]	Cytotoxicity [5]	Cytotoxicity [6]	IC50 (Plasmodium falciparum; Plasmodium falciparum)	cytotoxicity at 12.5 µM [7]	cytotoxicity at 3.1 µM [8]	cytotoxicity at 6.3 µM [9]	IC50 (Plasmodium falciparum)
O=C(CN1CCCCC1)Nc1cc(CN2CCN(Cc3ccc([N+](=O)[O-])cc3)CC2)cc(Nc2ccnc3cc(Cl)ccc23)c1	Cytotoxicity upon MPMs at 2 uM	0%	100%	99%	Cytotoxicity upon MPMs at 32 uM	Cytotoxicity upon MPMs at 32 uM	13.2 nM	–	–	–	–
O=C(CN1CCCCC1)Nc1cc(CN2CCN(Cc3ccc(Cl)cc3)CC2)cc(Nc2ccnc3cc(Cl)ccc23)c1	Cytotoxicity upon MPMs at 2 uM	0%	100%	100%	Cytotoxicity upon MPMs at 32 uM	Cytotoxicity upon MPMs at 32 uM	11.5 nM	–	–	–	–
O=C(CN1CCCCC1)Nc1cc(CN2CCN(C(c3ccccc3)c3ccccc3)CC2)cc(Nc2ccnc3cc(Cl)ccc23)c1	Cytotoxicity upon MPMs at 2 uM	87%	98%	97%	Cytotoxicity upon MPMs at 32 uM	Cytotoxicity upon MPMs at 32 uM	12.5 nM	–	–	–	–
O=C(CN1CCCCC1)Nc1cc(CN2CCN(Cc3ccccc3)CC2)cc(Nc2ccnc3cc(Cl)ccc23)c1	Cytotoxicity upon MPMs at 2 uM	0%	100%	100%	Cytotoxicity upon MPMs at 32 uM	Cytotoxicity upon MPMs at 32 uM	13 nM	–	–	–	–
O=C(CN1CCCCC1)Nc1cc(CN2CCN(CCO)CC2)cc(Nc2ccnc3cc(Cl)ccc23)c1	Cytotoxicity upon MPMs at 2 uM	0%	100%	100%	Cytotoxicity upon MPMs at 32 uM	Cytotoxicity upon MPMs at 32 uM	11.5 nM	–	–	–	–
O=C(CN1CCCCC1)Nc1cc(CN2CCCC2)cc(Nc2ccnc3cc(Cl)ccc23)c1	Cytotoxicity upon MPMs at 2 uM	0%	100%	100%	Cytotoxicity upon MPMs at 32 uM	Cytotoxicity upon MPMs at 32 uM	6.9 nM	–	–	–	–
O=C(CN1CCCCC1)Nc1cc(CN2CCN(Cc3ccc4c(c3)OCO4)CC2)cc(Nc2ccnc3cc(Cl)ccc23)c1	Cytotoxicity upon MPMs at 2 uM	86%	100%	99%	Cytotoxicity upon MPMs at 32 uM	Cytotoxicity upon MPMs at 32 uM	6.9 nM	–	–	–	–
CC(C)(C)NCc1cc(NC(=O)CN2CCCCC2)cc(Nc2ccnc3cc(Cl)ccc23)c1	Cytotoxicity upon MPMs at 2 uM	0%	100%	100%	Cytotoxicity upon MPMs at 32 uM	Cytotoxicity upon MPMs at 32 uM	3.7 nM	–	–	–	–
O=C(CNCc1ccc(Cl)cc1)Nc1cc(CO)cc(Nc2ccnc3cc(Cl)ccc23)c1	–	–	–	–	–	–	855 nM	0%	0%	0%	–
O=C(CN1CCc2ccccc2C1)Nc1cc(CO)cc(Nc2ccnc3cc(Cl)ccc23)c1	–	–	–	–	–	–	1450 nM	0%	0%	0%	–
CN1CCN(Cc2cc(NC(=O)CN3CCCCC3)cc(Nc3ccnc4cc(Cl)ccc34)c2)CC1	Cytotoxicity upon MPMs at 2 uM	0%	83%	80%	Cytotoxicity upon MPMs at 32 uM	Cytotoxicity upon MPMs at 32 uM	7.5 nM	–	–	–	–
O=C(CN1CCCCC1)Nc1cc(CN2CCC(O)CC2)cc(Nc2ccnc3cc(Cl)ccc23)c1	Cytotoxicity upon MPMs at 2 uM	0%	100%	100%	Cytotoxicity upon MPMs at 32 uM	Cytotoxicity upon MPMs at 32 uM	6.5 nM	–	–	–	–
COc1ccc(CN2CCN(Cc3cc(NC(=O)CN4CCCCC4)cc(Nc4ccnc5cc(Cl)ccc45)c3)CC2)cc1	Cytotoxicity upon MPMs at 2 uM	50%	100%	100%	Cytotoxicity upon MPMs at 32 uM	Cytotoxicity upon MPMs at 32 uM	11 nM	–	–	–	–
O=C(CN1CCC(O)CC1)Nc1cc(CO)cc(Nc2ccnc3cc(Cl)ccc23)c1	–	–	–	–	–	–	1050 nM	0%	0%	0%	–
O=C(CN1CCCCC1)Nc1cc(CNCc2ccc(C(F)(F)F)cc2)cc(Nc2ccnc3cc(Cl)ccc23)c1	Cytotoxicity upon MPMs at 2 uM	0%	100%	100%	Cytotoxicity upon MPMs at 32 uM	Cytotoxicity upon MPMs at 32 uM	5.5 nM	–	–	–	–
O=C(CN1CCCCC1)Nc1cc(CNC(c2ccccc2)c2ccccc2)cc(Nc2ccnc3cc(Cl)ccc23)c1	Cytotoxicity upon MPMs at 2 uM	0%	100%	100%	Cytotoxicity upon MPMs at 32 uM	Cytotoxicity upon MPMs at 32 uM	9.1 nM	–	–	–	–
O=C(CN1CCCCC1)Nc1cc(CNCCN2CCCC2)cc(Nc2ccnc3cc(Cl)ccc23)c1	Cytotoxicity upon MPMs at 2 uM	–	100%	100%	Cytotoxicity upon MPMs at 32 uM	–	10.2 nM	–	–	–	6.6 nM and 7.9 nM
O=C(CN1CCCCC1)Nc1cc(CNc2ccccc2)cc(Nc2ccnc3cc(Cl)ccc23)c1	Cytotoxicity upon MPMs at 2 uM	0%	100%	100%	Cytotoxicity upon MPMs at 32 uM	Cytotoxicity upon MPMs at 32 uM	21.2 nM	–	–	–	–
CN(C)CCN(C)Cc1cc(NC(=O)CN2CCCCC2)cc(Nc2ccnc3cc(Cl)ccc23)c1	Cytotoxicity upon MPMs at 2 uM	43%	100%	100%	Cytotoxicity upon MPMs at 32 uM	Cytotoxicity upon MPMs at 32 uM	5 nM	–	–	–	–
O=C(CN1CCCCC1)Nc1cc(CN2CCN(c3ccccc3)CC2)cc(Nc2ccnc3cc(Cl)ccc23)c1	Cytotoxicity upon MPMs at 2 uM	0%	100%	100%	Cytotoxicity upon MPMs at 32 uM	Cytotoxicity upon MPMs at 32 uM	5.5 nM	–	–	–	–
O=C(CN1CCCCC1)Nc1cc(CNCc2ccccc2)cc(Nc2ccnc3cc(Cl)ccc23)c1	Cytotoxicity upon MPMs at 2 uM	96%	100%	100%	Cytotoxicity upon MPMs at 32 uM	Cytotoxicity upon MPMs at 32 uM	8.5 nM	–	–	–	–
